Columns and labels:
H4 = test: In vitro cytotoxic activity against human H4 cancer cell lines after 3 days of culture; assay type: functional
Outline: (§1)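 MTT overall-growth panel across 57 human cancer lines. Cells were plated for 24 h at 10 000–40 000 cells/mL, depending on cell type. Drugs were given at nine concentrations, 10^-9 to 10^-5 M in semilog steps, for 3 days. Absorbance was read at 570 nm with a 630 nm reference, in sextuplicate. Surviving cells are expressed as % of untreated control (100%).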

[1] = In vitro cytotoxic activity against human C32 cancer cell lines after 3 days of culture; assay type: functional; outline: as §1
T-24 = test: In vitro cytotoxic activity against human T24 cancer cell lines after 3 days of culture; assay type: functional
Outline: (§2)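 Human cancer cell lines, seeded 10 000–40 000 cells/mL and plated for 24 h, then exposed 72 h to nine drug concentrations from 10^-9 to 10^-5 M in semilog steps. Overall growth read by MTT reduction to formazan, absorbance at 570 nm (reference 630 nm). Sextuplicate wells; IC50 is the concentration reducing overall growth by 50% versus untreated control.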

A204 = test: In vitro cytotoxic activity against human A204 cancer cell lines after 3 days of culture; assay type: functional; outline: as §1
A-427 = test: In vitro cytotoxic activity against human A427 cancer cell lines after 3 days of culture; assay type: functional; outline: as §1
A549 [2] = test: In vitro cytotoxic activity against human A549 cancer cell lines after 3 days of culture; assay type: functional; outline: as §1
ACHN = test: In vitro cytotoxic activity against human ACHN cancer cell lines after 3 days of culture; assay type: functional; outline: as §1
FaDu = test: In vitro cytotoxic activity against human FaDu cancer cell lines after 3 days of culture; assay type: functional; outline: as §1
[3] = In vitro cytotoxic activity against human G361 cancer cell lines after 3 days of culture; assay type: functional; outline: as §1
HT-29 = test: In vitro cytotoxic activity against human HT-29 cancer cell lines after 3 days of culture; assay type: functional; outline: as §1
ZR-75-1 = test: In vitro cytotoxic activity against human ZR-75-1 cancer cell lines after 3 days of culture; assay type: functional; outline: as §2
Malme-3M = test: In vitro cytotoxic activity against human MALME-3M cancer cell lines after 3 days of culture; assay type: functional; outline: as §1
[4] = In vitro cytotoxic activity against human […] cancer cell lines after 3 days of culture; assay type: functional; outline: as §1
[5] = In vitro cytotoxic activity against human SK-LMS-1 cancer cell lines after 3 days of culture; assay type: functional; outline: as §1
[6] = In vitro cytotoxic activity against human SK-UT-1B cancer cell lines after 3 days of culture; assay type: functional; outline: as §2
SK-MEL-28 = test: In vitro cytotoxic activity against human SKMEL-28 cancer cell lines after 3 days of culture; assay type: functional; outline: as §2
LoVo [7] = test: In vitro cytotoxic activity against human LoVo cancer cell lines after 3 days of culture; assay type: functional; outline: as §1
PC-3 = test: In vitro cytotoxic activity against human PC-3 cancer cell lines after 3 days of culture; assay type: functional; outline: as §1
T98G = test: In vitro cytotoxic activity against human T98G cancer cell lines after 3 days of culture; assay type: functional; outline: as §2
WiDr = test: In vitro cytotoxic activity against human WiDr cancer cell lines after 3 days of culture; assay type: functional; outline: as §2
[8] = In vitro cytotoxic activity against human 769-P cancer cell lines after 3 days of culture; assay type: functional; outline: as §1
786-0 = test: In vitro cytotoxic activity against human 786-O cancer cell lines after 3 days of culture; assay type: functional; outline: as §1
A498 = test: In vitro cytotoxic activity against human A-498 cancer cell lines after 3 days of culture; assay type: functional; outline: as §1
BT-20 = test: In vitro cytotoxic activity against human BT-20 cancer cell lines after 3 days of culture; assay type: functional; outline: as §1
DLD-1 = test: In vitro cytotoxic activity against human DLD-1 cancer cell lines after 3 days of culture; assay type: functional; outline: as §1
DU-145 = test: In vitro cytotoxic activity against human DU145 cancer cell lines after 3 days of culture; assay type: functional; outline: as §1
[9] = In vitro cytotoxic activity against human Hs 683 cancer cell lines after 3 days of culture; assay type: functional; outline: as §1
LNCaP = test: In vitro cytotoxic activity against human LNCaP cancer cell lines after 3 days of culture; assay type: functional; outline: as §1
[10] = In vitro cytotoxic activity against human SCC-9 cancer cell lines after 3 days of culture; assay type: functional; outline: as §1
[11] = In vitro cytotoxic activity against human SW948 cancer cell lines after 3 days of culture; assay type: functional; outline: as §2
T47D = test: In vitro cytotoxic activity against human T-47D cancer cell lines after 3 days of culture; assay type: functional; outline: as §2
[12] = In vitro cytotoxic activity against human AL-12T cancer cell lines after 3 days of culture; assay type: functional; outline: as §1
BXPC-3 = test: In vitro cytotoxic activity against human BxPC-3 cancer cell lines after 3 days of culture; assay type: functional; outline: as §1
CAKI-2 = test: In vitro cytotoxic activity against human CAKI-2 cancer cell lines after 3 days of culture; assay type: functional; outline: as §1
[13] = target: Sodium/potassium-transporting ATPase subunit alpha-1 (Sus scrofa, UniProt P05024); test: In vitro inhibitory activity against porcine Na+/K+-ATPase
Outline: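 Porcine cerebral cortex Na+/K+-ATPase (3 × 10-3 units), preincubated 30 min at 37 °C in 30 mM Tris-HCl pH 7.4, 5 mM MgCl2 with inhibitor (1 to 50 000 nM). ADP formation coupled via pyruvate kinase/lactate dehydrogenase, excess phosphoenolpyruvate, to NADH oxidation.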

Mus musculus = test: Maximum tolerated dose after intraperitoneal administration in mouse (period of 28 days); assay type: functional
Outline: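 Healthy, non-tumour-bearing B6D2F1 mice given one acute intraperitoneal dose, three mice per dose group, doses 5, 10, 20, 40, 80, 120 and 160 mg/kg. Survival and body weight followed for 28 days after injection. MTD is the highest single dose causing no deaths over the period.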

A549 [14] = test: Concentration required for 50% growth inhibition of human A549 cancer cell lines after 3 days of culture; assay type: functional, cell-based; details: A549, 72 h
Outline: (§3)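 MTT overall-growth assay on the five lines. Cells were plated for 24 h at 10 000–40 000 cells/mL, depending on cell type. Nine concentrations from 10^-9 to 10^-5 M in semilog steps were applied for 72 h. Formazan was read at 570 nm against a 630 nm reference, in sextuplicate. IC50 = concentration reducing overall growth by 50% versus untreated control.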

U373 MG [15] = test: Concentration required for 50% growth inhibition of human U373 cancer cell lines after 3 days of culture; assay type: functional, cell-based, U-373MG ATCC; details: 72 h; outline: as §3
HCT-15 [16] = test: Concentration required for 50% growth inhibition of human HCT-15 cancer cell lines after 3 days of culture; assay type: functional, cell-based; details: HCT-15, 72 h; outline: as §3
HCT-15 [17] = test: In vitro cytotoxic activity against human HCT-15 cancer cell lines after 3 days of culture; assay type: functional; outline: as §1
[18] = In vitro cytotoxic activity against human HT144 cancer cell lines after 3 days of culture; assay type: functional; outline: as §1
HT-1080 = test: In vitro cytotoxic activity against human HT1080 cancer cell lines after 3 days of culture; assay type: functional; outline: as §1
[19] = In vitro cytotoxic activity against human Hs 174.T cancer cell lines after 3 days of culture; assay type: functional; outline: as §1
[20] = In vitro cytotoxic activity against human Hs 766.T cancer cell lines after 3 days of culture; assay type: functional; outline: as §1
MES-SA = test: In vitro cytotoxic activity against human MES-SA cancer cell lines after 3 days of culture; assay type: functional; outline: as §1
PANC-1 = test: In vitro cytotoxic activity against human Panc-1 cancer cell lines after 3 days of culture; assay type: functional; outline: as §1
[21] = In vitro cytotoxic activity against human SW1088 cancer cell lines after 3 days of culture; assay type: functional; outline: as §2
[22] = In vitro cytotoxic activity against human SW1783 cancer cell lines after 3 days of culture; assay type: functional; outline: as §2
U-87 MG = test: In vitro cytotoxic activity against human U87MG cancer cell lines after 3 days of culture; assay type: functional, U-87MG ATCC; outline: as §2
CFPAC-1 = test: In vitro cytotoxic activity against human CFPAC-1 cancer cell lines after 3 days of culture; assay type: functional; outline: as §1
[23] = In vitro cytotoxic activity against human Capan-2 cancer cell lines after 3 days of culture; assay type: functional; outline: as §1
HT1197 = test: In vitro cytotoxic activity against human HT1197 cancer cell lines after 3 days of culture; assay type: functional; outline: as §1
U373 MG [24] = test: In vitro cytotoxic activity against human U-373MG cancer cell lines after 3 days of culture; assay type: functional, U-373MG ATCC; outline: as §2
[25] = In vitro cytotoxic activity against human Su.86.86 cancer cell lines after 3 days of culture; assay type: functional; outline: as §2
MIA PaCa-2 = test: In vitro cytotoxic activity against human MiaPaca-2 cancer cell lines after 3 days of culture; assay type: functional; outline: as §1
MDA-MB-231 = test: In vitro cytotoxic activity against human MDA-MB-231 cancer cell lines after 3 days of culture; assay type: functional; outline: as §1
[26] = In vitro cytotoxic activity against human Detroit 562 cancer cell lines after 3 days of culture; assay type: functional; outline: as §1
[27] = In vitro cytotoxic activity against human MCF7HTB-22 cancer cell lines after 3 days of culture; assay type: functional; outline: as §1
[28] = Concentration required for 50% growth inhibition of human Hs 683 cancer cell lines after 3 days of culture; assay type: functional, cell-based; details: 72 h; outline: as §3
[29] = In vitro cytotoxic activity against human Hs 729 cancer cell lines after 3 days of culture; assay type: functional; outline: as §1
Hs-578T = test: In vitro cytotoxic activity against human Hs 578.T cancer cell lines after 3 days of culture; assay type: functional; outline: as §1
LoVo [30] = test: Concentration required for 50% growth inhibition of human LoVo cancer cell lines after 3 days of culture; assay type: functional, cell-based; details: 72 h; outline: as §3

Work on `C[C@@H]1C[C@@]2(NC(=O)CS2)C2(O)O[C@@H]3C[C@@]4(CO)[C@@H](CC[C@@H]5[C@@H]4CC[C@]4(C)[C@@H](C6=CC(=O)OC6)CC[C@]54CO)C[C@H]3O[C@@H]2O1` (some centres not stated) yielded a Log IC50 (H4) of -7.5, a Log IC50 [1] of -7.7 and a Log IC50 (T-24) of -8.6. The Log IC50 (A204) was -8.2, the Log IC50 (A-427) was -7.6 and the Log IC50 (A549 [2]) was -8.1. It also gave a Log IC50 (ACHN) of -8.2, a Log IC50 (FaDu) of -8.1 and a Log IC50 [3] of -8.1. The Log IC50 (HT-29) was -7.8, the Log IC50 (ZR-75-1) was -7.4 and the Log IC50 (Malme-3M) was -6.4. The Log IC50 [4] was -8.7, the Log IC50 [5] was -8 and the Log IC50 [6] was -7.5. The Log IC50 (SK-MEL-28) was -7.4, the Log IC50 (LoVo [7]) was -8 and the Log IC50 (PC-3) was -8.1. The Log IC50 (T98G) was -8.2, the Log IC50 (WiDr) was -7.8 and the Log IC50 [8] was -8.3. The Log IC50 (786-0) was -8.5, the Log IC50 (A498) was -8.2 and the Log IC50 (BT-20) was -8.3. For the same compound, the Log IC50 (DLD-1) was -7.4, the Log IC50 (DU-145) was -8.7 and the Log IC50 [9] was -8.6. The Log IC50 (LNCaP) was -8.3, the Log IC50 [10] was -7.4 and the Log IC50 [11] was -7.4. It also gave a Log IC50 (T47D) of -8.4, a Log IC50 [12] of -8.1 and a Log IC50 (BXPC-3) of -7.7. For the same compound, the Log IC50 (CAKI-2) was -8.3, the IC50 [13] was 75 nM and the MTD (Mus musculus) was 80 mg/kg. The IC50 (A549 [14]) was 8 nM, the IC50 (U373 MG [15]) was 9 nM and the IC50 (HCT-15 [16]) was 24 nM. It also gave a Log IC50 (HCT-15 [17]) of -7.6, a Log IC50 [18] of -7.6 and a Log IC50 (HT-1080) of -7.4. The Log IC50 [19] was -7.4, the Log IC50 [20] was -7.4 and the Log IC50 (MES-SA) was -7.8. It also gave a Log IC50 (PANC-1) of -8.3, a Log IC50 [21] of -7 and a Log IC50 [22] of -7.7. It also gave a Log IC50 (U-87 MG) of -8.6, a Log IC50 (CFPAC-1) of -7.2 and a Log IC50 [23] of -9. It also gave a Log IC50 (HT1197) of -7.1, a Log IC50 (U373 MG [24]) of -8.1 and a Log IC50 [25] of -8.6. The Log IC50 (MIA PaCa-2) was -7.5, the Log IC50 (MDA-MB-231) was -8 and the Log IC50 [26] was -8.3. The Log IC50 [27] was -8.4, the IC50 [28] was 3 nM and the Log IC50 [29] was -7.5. For the same compound, the Log IC50 (Hs-578T) was -8.7 and the IC50 (LoVo [30]) was 10 nM.

Reference: ChEMBL document CHEMBL1144441, “Identification of a novel cardenolide (2''-oxovoruscharin) from Calotropis procera and the hemisynthesis of novel derivatives displaying potent in vitro antitumor activities and high in vivo tolerance: structure-activity relationship analyses” (J Med Chem, 2005)
